In ChEMBL document CHEMBL3576855, “Spongosine production by a Vibrio harveyi strain associated with the sponge Tectitethya crypta” (J Nat Prod, 2015):
Active and inactive are the calls of the source. No cut-off for these calls is given here.

Tests used:
RAW264.7 [1] = experiment: Antiinflammatory activity in mouse RAW264.7 cells assessed as inhibition of LPS-stimulated nitric oxide production up to 30 ug/ml after 24 hrs by Colorimetry based Griess assay; type: functional, cell-based
Procedure, shortened: (§1)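 RAW 264.7 murine macrophages were pretreated with the nucleosides for 1 h at 0.1, 0.3, 1.0, 3.0, 10 and 30 μg/mL, with n = 6 wells per concentration. LPS (3 μg/mL) was then added and cells incubated 24 h. Nitrite was measured with Griess stain and expressed as percent reduction versus the LPS control. Significance was tested by ANOVA with Dunnett's test.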

RAW264.7 [2] = experiment: Cytotoxicity against mouse RAW264.7 cells assessed as cell viability after 48 hrs by MTT assay; type: cell-based; conditions: raw264.7, 48 h
RAW264.7 [3] = experiment: Antiinflammatory activity in mouse RAW264.7 cells assessed as inhibition of LPS-stimulated nitric oxide production at 3 ug/ml after 24 hrs by Colorimetry based Griess assay; type: functional; conditions: RAW264.7, 24 h; procedure, shortened: as §1

Row | Compound | inhibition (RAW264.7 [1]) | Activity (RAW264.7 [2]) | inhibition at 3 µg/mL (RAW264.7 [3])
1 | COc1nc(N)c2nc[nH]c2n1 | Active | – | –
2 | Nc1nc2c(nc(O)n2[C@H]2C[C@H](O)[C@@H](CO)O2)c(=O)[nH]1 | – | Non-toxic | –
3 | COc1nc(N)c2ncn([C@H]3C[C@H](O)[C@@H](CO)O3)c2n1 | Active | Non-toxic | –
4 | Nc1nc2c(ncn2[C@H]2C[C@H](O)[C@@H](CO)O2)c(=O)[nH]1 [DEOXYGUANOSINE] | – | Non-toxic | –
5 | Nc1nc2c([nH]c(=O)n2[C@H]2C[C@H](O)[C@@H](CO)O2)c(=O)[nH]1 | Active | – | –
6 | Nc1nc(O)c2ncn([C@H]3C[C@H](O)[C@@H](CO)O3)c2n1 | Active | – | –
7 | COc1nc(N)c2ncn([C@@H]3O[C@H](CO)[C@@H](O)[C@H]3O)c2n1 [BVT.115959] | – | Non-toxic | 60%
8 | Cc1cn([C@@H]2O[C@H](CO)[C@@H](O)[C@@H]2O)c(=O)[nH]c1=O | Active | Non-toxic | –
9 | COc1nc(N)c2[nH]cnc2n1 | – | Non-toxic | –
